For 31 compounds, IC50, inhibition of growth and Inhibition results are on record in ChEMBL document CHEMBL1157080 (Eur J Med Chem, 2010).

Broadly, the IC50 is the concentration that gives 50% inhibition. By Inhibition is commonly meant the percentage by which the read-out fell short of the control.

Molecules are shown by their SMILES.

Experiment [1] has as its system HT-29. Briefly: Growth inhibition of human HT-29 cells after 72 hrs by cell titer glo assay. The class given is functional, cell-based. The settings on record: HT-29, 72 h.
The test system of experiment [2] is HT-29. The experiment can be described thus: Growth inhibition of human HT-29 cells at 100 uM after 72 hrs by cell titer glo assay. It counts as functional. The following applies: HT-29, 72 h, read-out: GI. The method, boiled down: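 HT-29 cells in RPMI 1640/5% FBS, >95% viable at harvest, seeded 5000 cells/well and incubated 18–24 h before dosing at a single 100 μM screening dose (final DMSO 0.1%). Percent growth inhibition from CellTiter-Glo luminescence 72 h after treatment, triplicate wells.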
In general terms: Cellular ATP, detected with luciferase, serves as a proxy for viable cell number.

Experiment [3] deals with T1, cGMP-specific 3',5'-cyclic phosphodiesterase (Homo sapiens, UniProt O76074). Briefly: Inhibition of human recombinant PDE5 after 1.5 hrs by fluorescent polarization assay. The method, boiled down: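 Purified PDE5 (5 μ/mL) treated with compound or vehicle plus 50 nM TAMRA-cGMP, incubated 1.5 h at 30 °C. IMAP binding reagent was then added for 30 min at 30 °C and fluorescence polarization read.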

The target in experiment [4] is T1, cGMP-specific 3',5'-cyclic phosphodiesterase. Briefly: Inhibition of human recombinant PDE5 at 100 uM after 1.5 hrs by fluorescent polarization assay. The method, boiled down:
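Single 100 μM screening dose, run in triplicate. Purified PDE5 with 50 nM TAMRA-cGMP, 1.5 h at 30 °C, then IMAP binding reagent for 30 min at 30 °C. Percent inhibition from fluorescence polarization.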

`CCN1C(=O)[C@H]2Cc3c([nH]c4ccccc34)[C@@H](c3ccccc3Br)N2C1=O`: the IC50 stood at 21 µM in the experiment on HT-29 [1] and 0.29 µM in experiment [3]. In addition, the inhibition of growth at 100 µM in the experiment with HT-29 [2] was found to be 79.5%. In addition, in experiment [4], the Inhibition was determined as 98.7%.
Regarding `O=C1[C@@H]2Cc3c([nH]c4ccccc34)[C@@H](c3ccccc3Br)N2C(=O)CN1Cc1ccccc1`, the 50% inhibitory concentration (IC50) in the experiment on HT-29 [1] was > 100 µM; in experiment [3], 0.04 µM. Further, the Inhibition in experiment [4] was 100%.
Turning to `COC(=O)[C@H]1Cc2c([nH]c3ccccc23)[C@H](c2ccccc2Br)N1C(=O)CCl`, the IC50 in the experiment on HT-29 [1] is > 100 µM. Moreover, in experiment [4], the Inhibition came to 47.9%.
Turning to `COC(=O)[C@@H]1Cc2c([nH]c3ccccc23)[C@@H](c2ccccc2Br)N1`, in the experiment on HT-29 [2], the inhibition of growth at 100 µM was 57.5%. In addition, the half-maximal inhibitory concentration (IC50) in experiment [3] was found to be 3.1 µM. Besides, the Inhibition in experiment [4] is 91.1%.
Regarding `CN1CC(=O)N2[C@H](c3ccccc3Br)c3[nH]c4ccccc4c3C[C@H]2C1=O`, the IC50 in the experiment with HT-29 [1] turned out to be 25.5 µM; in experiment [3], 0.06 µM. Further, the Inhibition in experiment [4] was found to be 97.6%.
As for `CCN1C(=O)[C@H]2Cc3c([nH]c4ccccc34)[C@H](c3ccccc3Br)N2C1=S`, the IC50 with HT-29 [1] was > 100 µM; in experiment [3], 74 µM. For the same compound, the Inhibition in experiment [4] amounted to 82.8%.
In the case of `CCCCN1CC(=O)N2[C@@H](c3ccccc3Br)c3[nH]c4ccccc4c3C[C@H]2C1=O`, the IC50 in the experiment with HT-29 [1] was > 100 µM. Moreover, the Inhibition in experiment [4] worked out at 69.1%.
In the same order, the values of `O=C1[C@H]2Cc3c([nH]c4ccccc34)[C@H](c3ccccc3Br)N2C(=O)CN1Cc1ccccc1` are > 100 µM and 69.4%.
In the case of `COC(=O)[C@H]1Cc2c([nH]c3ccccc23)[C@@H](c2ccccc2Br)N1C(=O)CCl`, the half-inhibitory concentration (IC50) with HT-29 [1] was found to be 1.6 µM; in experiment [3], 29 µM. For the same compound, the Inhibition in experiment [4] came out at 86%.
Consider `CCN1C(=O)[C@@H]2Cc3c([nH]c4ccccc34)[C@H](c3ccccc3Br)N2C1=O`, for which the half-maximal inhibitory concentration (IC50) in the experiment with HT-29 [1] was found to be 24 µM; in experiment [3], 0.64 µM. Moreover, the inhibition of growth at 100 µM in the experiment on HT-29 [2] came out at 77.9%. For the same compound, the Inhibition in experiment [4] is 89.5%.
Compound `COC(=O)[C@@H]1Cc2c([nH]c3ccccc23)[C@H](c2ccccc2Br)N1` gave an IC50 with HT-29 [1] of 26 µM. The inhibition of growth at 100 µM with HT-29 [2] worked out at 92.8%. For the same compound, in experiment [4], the Inhibition was found to be 46%.
With `COC(=O)[C@H]1Cc2c([nH]c3ccccc23)[C@H](c2ccccc2Br)N1`, in the experiment with HT-29 [1], the IC50 turned out to be 78 µM. In the experiment with HT-29 [2], the inhibition of growth at 100 µM is 85%. In experiment [4], the Inhibition was 21.5%.
As for `CCN1CC(=O)N2[C@H](c3ccccc3Br)c3[nH]c4ccccc4c3C[C@H]2C1=O`, the inhibition of growth at 100 µM in the experiment with HT-29 [2] turned out to be 47.2%. The Inhibition in experiment [4] came to 89.2%.
`CCCCN1CC(=O)N2[C@H](c3ccccc3Br)c3[nH]c4ccccc4c3C[C@H]2C1=O`: the results for the IC50 (with HT-29 [1]; in experiment [3]) were > 100 µM and 0.05 µM, respectively. Also, in experiment [4], the Inhibition is 93.8%.
The compound `COC(=O)[C@@H]1Cc2c([nH]c3ccccc23)[C@H](c2ccccc2Br)N1C(=O)CCl` gave an IC50 in the experiment with HT-29 [1] of 4.1 µM. Besides, in experiment [4], the Inhibition came out at 35.8%.
With `CCN1CC(=O)N2[C@@H](c3ccccc3Br)c3[nH]c4ccccc4c3C[C@H]2C1=O`, in experiment [4], the Inhibition is 90.3%.
Consider `CCCCN1CC(=O)N2[C@@H](c3ccccc3Br)c3[nH]c4ccccc4c3C[C@@H]2C1=O`, for which the inhibition of growth at 100 µM with HT-29 [2] came to 50.2%. In addition, the Inhibition in experiment [4] came out at 66.7%.
On to `CN1CC(=O)N2[C@H](c3ccccc3Br)c3[nH]c4ccccc4c3C[C@@H]2C1=O`, for which, in the experiment on HT-29 [2], the inhibition of growth at 100 µM came to 50.4%. The IC50 in experiment [3] was 0.1 µM. Moreover, the Inhibition in experiment [4] came to 96%.
As for `O=C1[C@H]2Cc3c([nH]c4ccccc34)[C@@H](c3ccccc3Br)N2C(=O)CN1Cc1ccccc1`, the inhibition of growth at 100 µM in the experiment on HT-29 [2] amounted to 34.2%. In experiment [3], the IC50 was found to be 3.4 µM. Also, the Inhibition in experiment [4] was determined as 91.9%.
For the compound `CN1CC(=O)N2[C@H](c3ccc4c(c3)OCO4)c3[nH]c4ccccc4c3C[C@@H]2C1=O`, in the experiment with HT-29 [1], the IC50 was > 100 µM. The Inhibition in experiment [4] turned out to be 100%.
In the same order, the values of `CCN1CC(=O)N2[C@H](c3ccccc3Br)c3[nH]c4ccccc4c3C[C@@H]2C1=O` are > 100 µM and 97%.
For the compound `CCN1C(=O)[C@H]2Cc3c([nH]c4ccccc34)[C@H](c3ccccc3Br)N2C1=O`, the inhibition of growth at 100 µM in the experiment on HT-29 [2] turned out to be 65.1%. The IC50 in experiment [3] is 4 µM. Besides, in experiment [4], the Inhibition was 93%.
Regarding `CCN1C(=O)[C@@H]2Cc3c([nH]c4ccccc34)[C@@H](c3ccccc3Br)N2C1=O`, the IC50 in the experiment on HT-29 [1] is 20 µM; in experiment [3], 0.038 µM. The inhibition of growth at 100 µM in the experiment with HT-29 [2] was 69.8%. Further, the Inhibition in experiment [4] worked out at 99.5%.
In the same order, the values of `CN1CC(=O)N2[C@@H](c3ccccc3Br)c3[nH]c4ccccc4c3C[C@H]2C1=O` are 27 µM, 2.8 µM, 76.1% and 92.7%.
With `CN1CC(=O)N2[C@@H](c3ccccc3Br)c3[nH]c4ccccc4c3C[C@@H]2C1=O`, the inhibition of growth at 100 µM in the experiment with HT-29 [2] is 61.7%. Further, the half-inhibitory concentration (IC50) in experiment [3] worked out at 88 µM. Besides, the Inhibition in experiment [4] amounted to 75.5%.
For `O=C1[C@@H]2Cc3c([nH]c4ccccc34)[C@H](c3ccccc3Br)N2C(=O)CN1Cc1ccccc1`, the IC50 with HT-29 [1] was > 100 µM. In addition, the Inhibition in experiment [4] was 48.7%.
Regarding `COC(=O)[C@@H]1Cc2c([nH]c3ccccc23)[C@@H](c2ccccc2Br)N1C(=O)CCl`, the Inhibition in experiment [4] amounted to 47.9%.
In the case of `CCN1C(=O)[C@@H]2Cc3c([nH]c4ccccc34)[C@@H](c3ccccc3Br)N2C1=S`, the concentration for half-maximal inhibition (IC50) in the experiment with HT-29 [1] was 22.5 µM; in experiment [3] it was 6.1 µM. Moreover, in experiment [4], the Inhibition was 93.5%.
Regarding `CCN1CC(=O)N2[C@@H](c3ccccc3Br)c3[nH]c4ccccc4c3C[C@@H]2C1=O`, the inhibition of growth at 100 µM with HT-29 [2] is 65.6%. Also, in experiment [4], the Inhibition worked out at 91.7%.
Regarding `COC(=O)[C@H]1Cc2c([nH]c3ccccc23)[C@@H](c2ccccc2Br)N1`, the values for the IC50 (with HT-29 [1]; in experiment [3]) were 48 µM and 5.6 µM, respectively. Besides, the inhibition of growth at 100 µM with HT-29 [2] was 89%. Also, the Inhibition in experiment [4] stood at 85.5%.
As to `CCCCN1CC(=O)N2[C@H](c3ccccc3Br)c3[nH]c4ccccc4c3C[C@@H]2C1=O`, the inhibition of growth at 100 µM with HT-29 [2] was found to be 55.7%. For the same compound, in experiment [3], the IC50 came out at 0.26 µM. The Inhibition in experiment [4] is 99.7%.
